sdo1 growth – restores growth of sdo1-depleted yeast | 140,000 compounds, 0.21% hits | S. cerevisiae sdo1-depleted JHY4D growth rescue, OD600 30 h; stronger effect = higher value; pdr5 snq2 efflux-pump mutant strain | z-score at 10 µM;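 active = z-score above 3 at both the 24 hr and the 30 hr optical density reads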
Yeast life ext – yeast lifespan extension; S. cerevisiae growth with nicotinamide, OD615; deaD strain in restrictive glucose medium; inhibition of the nicotinamide effect, % at 10 µM; 130,000 compounds, 0.68% hits;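 active = inhibition above a set limit, placed 3 SD over the median of all compounds, cut at about 26% in these data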
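assay system = DeaD-strain S. cerevisiae | measured by = absorbance at 615 nm | probe or stimulus = nicotinamide 1.5 mM | buffer or medium = CSMM-D glucose medium, restrictive | times = 48 h at 30 °C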
RAM inhibit – yeast RAM network inhibition; AID 868; S. cerevisiae dse1pr::URA3 reporter, 5-FOA growth OD615, 2 d; analog-sensitive cbk1-as2 kinase mutant strain; 190,000 compounds, 1.8% hits; inhibition, % at 50 µM;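 active = inhibition above a set limit, 3 SD over mean compound inhibition, cut at about 8.4% in these data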;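 also: inhibition rescues growth on 5-FOA so higher OD means more RAM inhibition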
BB579 growth dn – chemicals that inhibit yeast BB579 growth in restrictive medium (lifespan-shortening candidates); 140,000 compounds, 0.51% hits; inhibition, % at 10 µM; S. cerevisiae BB579 growth, OD615, 48 h; AID 804;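 active = inhibition above a set limit, 3 SD over the mean compound inhibition, cut at about 44% in these data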
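System: DeaD yeast strain BB579; buffer or medium: CSMM-D dextrose restrictive medium; technique: OD at 615 nm; schedule: 4 h cell preincubation, 48 h compound exposure, 30 °C humidified; doses: single 10 µM dose; controls: amphotericin B 10 µg/mL, positive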
Numbers stand for hits; . = inactive; / = not tested or not shown; ! = a repeat was not active. An excerpt weighted towards active compounds, which were near 2.7% of everything screened.

SMILES | sdo1 growth | Yeast life ext | RAM inhibit | BB579 growth dn
CNC(=O)NC(=O)C(C)OC(=O)c1cc2c(s1)CCCCC2 (stereo not given) | . | . | . | .
COC(=O)c1cc(OC)c(OC)cc1NC(=S)N1CCCCC1 | . | . | . | .
O=C(COc1nncc2ccccc12)NCC(F)(F)F | / | / | . | /
CCCCCCOC1(c2ccccc2)OC(=O)c2ccccc21 (stereo not given) | . | . | . | .
COc1cc(OC)c(OC)cc1CNCCSc1nnnn1C | / | / | . | /
CCN1C(=O)/C(=C/N2CC(C)CC(C)C2)SC1=S (stereo not given) | . | . | 9.7 | .
CCC(C)NC(=O)c1ccccc1NC(=O)C1COc2ccccc2O1 (stereo not given) | / | / | 8.8 | /
CC(C)NS(=O)(=O)c1cc(C(=O)O)ccc1Cl | . | 27 | . | .
Cn1c(C(C#N)/C(=N\S(=O)(=O)c2cccs2)c2ccccc2)nc2ccccc21 (stereo not given) | . | . | 9.6 | .
Cc1cccc(N(CC(=O)NCCSc2nc3ccccc3s2)S(=O)(=O)c2ccccc2)c1 | . | . | 10.8 | .
CN(C)CCNC(C(=O)Nc1cccc(C(F)(F)F)c1)c1ccccc1 (stereo not given) | / | / | . | /
CCN(C(=S)Nc1cc(S(=O)(=O)N2CCOCC2)ccc1Cl)c1cccc2ccccc12 | . | . | . | .
CCOC(=O)Cc1nnc(NC(=O)C(CC)Sc2nnc3c4ccccc4n(C)c3n2)s1 (stereo not given) | . | . | . | .
CCCCNc1oc(-c2cccs2)nc1S(=O)(=O)c1ccccc1 | . | . | 9.5 | .
Cc1nc(Nc2cccc(C(C)O)c2)c2nnn(Cc3ccc(F)cc3)c2n1 (stereo not given) | / | / | . | /
CCOC(=O)N1CCN(c2cc(NCCC(=O)O)c3c4c(onc24)-c2ccccc2C3=O)CC1 | . | . | 9.4 | .
COC(=O)C(=Cc1ccc(OCc2ccc([N+](=O)[O-])cc2)c(OC)c1)C(=O)OC | . | . | 9.2 | .
CCC(=O)NC(=S)NNC(=O)c1ccc(OC)cc1 | . | . | . | .
CN(c1ccc(C(=O)Nc2ccc(CC#N)cc2)cc1)S(C)(=O)=O | / | / | . | /
COc1ccc(N2Cc3cccc(C(=O)O)c3C2=O)cc1 | . | 28.5 | . | .
COc1ccc(C2CCCN2C(=S)Nc2cccc(C)c2)cc1OC (stereo not given) | / | / | . | /
O=C1CN(C(=O)COc2ccc(Br)cc2Br)c2ccccc2N1 | / | / | . | /
COn1c(SC(C)C)nc2ccccc2c1=O | . | . | . | .
COc1ccccc1NC(=O)C(=O)NCc1ccccc1Cl | . | . | 8.7 | .
O=C(CCc1ccc(S(=O)(=O)NC2CCCCC2)cc1)N(Cc1ccccc1)Cc1ccccc1 | . | . | 10.9 | .
SMILES | sdo1 growth | Yeast life ext | RAM inhibit | BB579 growth dn
O=Cc1c(Sc2ccccc2)nc2ccccn2c1=O | . | . | . | 65
c1ccc2c(c1)nnn1c3ccccc3nc21 | . | . | . | 65
O=C(c1ccco1)N1CCCN(Cc2nc(Cc3ccccc3)no2)CC1 | / | / | . | /
COc1cc(NC(=O)CSc2nc(C)c(C)c(C)n2)cc(OC)c1 | / | / | . | /
Cc1ccc(O)c(-c2cc(-c3ccccc3F)[nH]n2)c1 | . | . | . | .
CCOC(=O)c1sc(NC(=O)C(CC)Sc2nnc3c4ccccc4n(C(C)C)c3n2)nc1C (stereo not given) | . | . | 8.6 | .
COc1ccc(C2CCCN2C(=S)Nc2cccc(C)c2C)cc1OC (stereo not given) | / | / | . | /
CCOC(=O)C1CCN(S(=O)(=O)c2ccc(-c3nc4ccccc4s3)s2)CC1 | . | . | 8.4 | .
Cc1ccc(S(=O)(=O)n2nc(OC(=O)c3ccco3)cc2N)cc1 | . | . | . | .
COc1ccc(C(=O)NC(=S)NCc2ccccc2)cc1 | . | . | . | .
CCSc1nc2cc(OC)c(OC)cc2c(=O)n1CCc1ccccc1 | . | . | 8.6 | .
Cc1nc(-c2ccccc2)sc1C(=O)NN | / | / | . | /
Cc1cc(C(=O)OCC(=O)Nc2cc(S(=O)(=O)N(C)C)ccc2C)c2ccccc2n1 | / | / | . | /
OCCC1CN(Cc2cccn2-c2ncccn2)CCN1C1CCCC1 (stereo not given) | / | / | . | /
CCCSc1nc2c3c(sc2c(=O)[nH]1)CC(C)(CC)OC3 (stereo not given) | / | / | 8.8 | /
C=CCn1c(=NC(=O)c2cc(-c3cccs3)nc3ccccc23)sc2cc(S(N)(=O)=O)ccc21 | . | . | . | .
O=C(CN(C(=O)c1ccccc1Cl)N1C(=O)C2C3C=CC(C3)C2C1=O)c1cccs1 (stereo not given) | / | / | . | /
CCc1nnc(NC(=O)CSc2nnc(Cc3ccccc3)n2-c2ccccc2)s1 | . | . | . | .
O=C(O)CCC(=O)N1CCN(c2nc(-c3ccccc3Cl)c3cc(Br)ccc3n2)CC1 | . | . | . | 99
N#C/C(=C/c1ccc(CNC(=O)C(=O)Nc2cc(Cl)cc(Cl)c2)o1)C(=O)NCc1cccnc1 | . | . | 8.6 | .
COC(=O)/C(=N/Nc1ccccc1C)Sc1nnc(C(O)c2ccccc2)n1-c1ccccc1 (stereo not given) | . | . | 8.8 | .
O=C(CNc1ccc(C(F)(F)F)cc1[N+](=O)[O-])OCC(=O)c1ccccc1 | . | . | 11 | .
CN(Cc1ccccc1)C(=O)CCSc1nc(-c2ccc3c(c2)OCO3)cc(C(F)(F)F)n1 | . | / | 9.9 | .
CCc1ccc2nc(N3C(=O)C(O)=C(C(=O)c4ccco4)C3c3cccs3)sc2c1 (stereo not given) | . | 44.7 | . | .
COc1ccc(NC(=O)CN2CCCCC2)cc1 | . | . | . | .
SMILES | sdo1 growth | Yeast life ext | RAM inhibit | BB579 growth dn
CC(=O)c1c(O)cc(C)n(-c2ccc(F)cc2)c1=O | / | / | . | /
Cc1nc2ccccc2nc(C)c1=NO | . | . | . | .
Cn1c(N)c(C(=O)COC(=O)c2cc(-c3ccccc3)nc3ccccc23)c(=O)n(Cc2ccccc2)c1=O | . | 30.5 | . | .
Cc1ccc2c(c1)N(CC(=O)OC(CC(C)C)C(=O)NC1CCCC1)C(=O)CO2 (stereo not given) | . | . | 8.7 | .
O=C(Nc1cnn(Cc2ccc(F)cc2)c1)c1cc2nc(-c3ccco3)cc(C(F)(F)F)n2n1 | . | . | 9.5 | .
O=C(NN1C(=O)c2ccccc2NC1c1ccccc1OCc1ccccc1)c1ccncc1 (stereo not given) | . | 29 | . | .
COc1ccc(CCNC(=O)c2ccccc2SC)cc1 | / | / | . | /
Cc1c(Cl)ccc2c1NC(=O)[C@]21N[C@@H](Cc2ccccc2)[C@H]2C(=O)N(c3ccc(F)cc3)C(=O)[C@H]21 | . | . | 8.5 | .
COc1ccccc1-c1cc(C(=O)N2CCN(c3ccc(F)cc3)CC2)no1 | . | . | 9.4 | .
COc1ccc([N+](=O)[O-])cc1NC(=O)CSCc1ccccc1C | . | . | 8.6 | .
Cc1cc(C)c(S(=O)(=O)N2CCN(C(=O)N(C)C)CC2)c(C)c1 | / | / | . | /
O=C(CSc1nnc(COc2ccccc2)o1)NCCc1ccccc1 | . | . | . | .
N#CC(c1cccc(Cl)c1)c1ccc2c(C(F)(F)F)cc(C(F)(F)F)nc2n1 (stereo not given) | . | . | . | 63.5
O=C1[C@@H]2[C@H](Cc3ccc(O)cc3)N[C@]3(C(=O)Nc4ccccc43)[C@@H]2C(=O)N1c1ccc(F)cc1 | . | . | . | .
CCOC(=O)c1cc(-c2ccc(N)cc2)sc1N | . | . | . | .
Cn1c(SCC(=O)N2CCCc3ccccc32)nnc1-c1c[nH]c2ccccc12 | . | 43.1 | . | .
COc1cc(OC)cc(C(=O)NC(=S)NCCc2ccccc2)c1 | . | . | 10.4 | .
COc1ccc(C2C(=O)c3ccccc3C2=O)cc1 | . | 31.9 | . | .
CC(OC(=O)c1cn(-c2ccccc2)nc1-c1cccnc1)C(N)=O (stereo not given) | / | / | . | /
O=C1C(Nc2ccc(O)cc2)=C/C(=N/S(=O)(=O)c2cccs2)c2ccccc21 | / | / | 11.2 | /

Screening data (PubChem)
